Data from ChEMBL document CHEMBL6103596, “Design, Synthesis, and Biological Evaluation of BODIPY-Caged Resiquimod as a Dual-Acting Phototherapeutic” (J Med Chem, 2025).

How the values were obtained:
[1] = Photosensitizing ability of the compound assessed as singlet oxygen quantum yield under 600nm monochromatic light irradiation by DPBF based assay relative to control; type: functional
Summary of the method: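 Singlet oxygen generation followed by the decrease in DPBF absorbance under irradiation. DPBF (20–25 μm) used at 5–10-fold excess over compound (2.5–5 μm).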

[2] = system: AD293; test: Cytotoxicity against human AD293 cells assessed as cell viability at 0.1 to 10 uM incubated for 24 hrs by MTT assay; type: toxicity, cell-based; settings: ad293, 24 h, dose 0.1-10 µM
Summary of the method: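 AD293 cells seeded at 4 × 10^4 cells/well in DMEM with 10% FBS. Next day, compound (100 nM, 1 μM, 10 μM) or vehicle added in serum-free DMEM for 24 h, no irradiation. MTT (5 mg/mL reagent) added for 3 h at 37 °C, formazan dissolved in DMSO, absorbance read at 590 nm. Triplicate wells, four independent experiments.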

[3] = Photophysical property of the compound assessed as fluorescence quantum yield; type: physicochemical
[4] = Photorelease activity of the compound in CH3CN assessed as retention time under 532nm laser light by HPLC analysis; type: physicochemical
[5] = Photorelease activity of the compound in aqueous solution at 30 uM measured upto 200 mins under dark condition by 1H NMR spectroscopy analysis; type: ADME; settings: buffer, 3.333 h
[6] = Photorelease activity of the compound in DMSO-d6 measured after 10 hrs under 660nm 400mW LED light by 1H NMR spectroscopy analysis relative to control; type: ADME
[7] = Thermal stability of compound in DMSO-d6 at 37.5 degree C measured before 24 hrs by 1H NMR spectroscopy analysis; type: physicochemical
Summary of the method: (§1)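 Compound in DMSO-d6 followed by 1H NMR. Degradation taken from the intensity of three signals (one resiquimod, one BODIPY, and the linkage NH), each relative to the DMSO-d6 internal standard, and the three averaged.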

[8] = Thermal stability of compound in DMSO-d6 at 37.5 degree C measured after 2 days by 1H NMR spectroscopy analysis relative to control; type: physicochemical; settings: 48 h; time 2 day; summary of the method: as §1
[9] = Thermal stability of compound in DMSO-d6 at 37.5 degree C measured after 3 days by 1H NMR spectroscopy analysis relative to control; type: physicochemical; settings: 72 h; time 3 day; summary of the method: as §1
[10] = Thermal stability of compound in DMSO-d6 at 37.5 degree C measured after 1 day by 1H NMR spectroscopy analysis relative to control; type: physicochemical; settings: 24 h; summary of the method: as §1
[11] = Photorelease activity of the compound in aqueous solution at 30 uM measured upto 200 mins under 660nm 400mW LED light by UV-vis spectroscopy analysis; settings: buffer, 3.333 h

| Compound | Activity [1] [%] | Activity [2] | Activity [3] | Retention_time [4] [min] | Activity [5] | Activity [6] | Activity [7] | Activity [8] [%] | Activity [9] [%] | Activity [10] [%] | Activity [11] |
| --- | --- | --- | --- | --- | --- | --- | --- | --- | --- | --- | --- |
| COCCOCCOCCOc1ccc(/C=C/C2=[N+]3C(=C(CO)c4c(C)cc(/C=C/c5ccc(OCCOCCOCCOC)cc5)n4[B-]3(F)F)C(C)=C2)cc1 | 0.37 | Non-toxic | 0.554 | – | – | – | – | – | – | – | – |
| CC1=CC(C)=[N+]2C1=C(CO)c1c(C)cc(C)n1[B-]2(F)F | 7 | Toxic | 0.835 | 4.15 | – | – | – | – | – | – | – |
| CCOCc1nc2c(NC(=O)OCC3=C4C(C)=CC(/C=C/c5ccc(OCCOCCOCCOC)cc5)=[N+]4[B-](F)(F)n4c(/C=C/c5ccc(OCCOCCOCCOC)cc5)cc(C)c43)nc3ccccc3c2n1CC(C)(C)O | 0.33 | Non-toxic | 0.482 | – | Not_active | ~ 90% | Not_active | 11 | 15 | 7 | Active |
